Assay results from ChEMBL document CHEMBL4689842, “EUbOPEN Chemogenomics Library wave 1” (2021).
Values joined by “and” are separate entries in the source; they are usually repeats but may differ in a detail not shown here. Identical values can stand only once.

System: HEK-293T
Assay: Multiplex assay against HEK293T;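 on Population Tubulin-Different-Phenotype (%): share of the cells with healthy nuclei that show this phenotype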
Type: toxicity, cell-based
Details: human
How it was run: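 Four dyes were applied at seeding to live cells: Hoechst33342, BioTracker Green Microtubule Cytoskeleton Dye, MitoTracker Red and Annexin V Alexa Fluor 680. Imaging after compound addition used a CQ1 microscope at 37°C and 5% CO2. CellPathfinder machine-learning gating then sorted cells into Hoechst high-intensity objects or normal cells, normal cells into healthy, pyknosed or fragmented nuclei, and pyknosed cells into mitotic or apoptotic, with tubulin, mitochondrial-mass and membrane-permeability phenotypes given as per cents of healthy-nucleus cells.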

[1] = 12 h, 1 µM, compound concentration 1 uM, replicate 1
[2] = 12 h, 1 µM, compound concentration 1 uM, replicate 2
[3] = 12 h, 10 µM, compound concentration 10 uM, replicate 1
[4] = 12 h, 10 µM, compound concentration 10 uM, replicate 2
[5] = 24 h, 1 µM, compound concentration 1 uM, replicate 1
[6] = 24 h, 1 µM, compound concentration 1 uM, replicate 2
[7] = 24 h, 10 µM, compound concentration 10 uM, replicate 1
[8] = 24 h, 10 µM, compound concentration 10 uM, replicate 2
[9] = 48 h, 10 µM, compound concentration 10 uM, replicate 1
[10] = 48 h, 10 µM, compound concentration 10 uM, replicate 2
[11] = 48 h, 1 µM, compound concentration 1 uM, replicate 1
[12] = 48 h, 1 µM, compound concentration 1 uM, replicate 2

CNC(=O)c1nn(C)c2c1C(C)(C)Cc1cnc(Nc3ccc(N4CCN(C)CC4)cc3)nc1-2 [MILCICLIB]
Population Apoptotic (%) [1]: 28% | Population Fragmented Nuclei (%) [1]: 17% | Population Healthy Nuclei (%) [1]: 41% | Population Hoechst High Intensity Objects (%) [1]: 21% | Population Membrane Permeable-Phenotype (%) [1]: 9% | Population Mitochondria Different-Phenotype (%) [1]: 25% | Population Mitotic Cells (%) [1]: 71% | Population Normal (%) [1]: 78% | Population Pyknosed Nuclei (%) [1]: 40% | Population Tubulin-Different-Phenotype (%) [1]: 82% | Total Cell Count [1]: 581 | Population Apoptotic (%) [2]: 23% | Population Fragmented Nuclei (%) [2]: 2% | Population Healthy Nuclei (%) [2]: 83% | Population Hoechst High Intensity Objects (%) [2]: 9% | Population Membrane Permeable-Phenotype (%) [2]: 3% | Population Mitochondria Different-Phenotype (%) [2]: 64% | Population Mitotic Cells (%) [2]: 76% | Population Normal (%) [2]: 90% | Population Pyknosed Nuclei (%) [2]: 14% | Population Tubulin-Different-Phenotype (%) [2]: 98% | Total Cell Count [2]: 860 | Population Apoptotic (%) [3]: 29% and 75% and 67% | Population Healthy Nuclei (%) [3]: 36% and 49% | Population Hoechst High Intensity Objects (%) [3]: 18% and 11% and 13% | Population Mitochondria Different-Phenotype (%) [3]: 39% and 100% and 98% | Population Mitotic Cells (%) [3]: 70% and 24% and 32% | Population Normal (%) [3]: 81% and 88% and 86% | Population Pyknosed Nuclei (%) [3]: 38% and 43% | Population Tubulin-Different-Phenotype (%) [3]: 79% and 97% | Total Cell Count [3]: 581 and 226 and 425 | Population Fragmented Nuclei (%) [4]: 6% and 3% and 2% | Population Hoechst High Intensity Objects (%) [4]: 6% and 8% and 9% | Population Membrane Permeable-Phenotype (%) [4]: 12% and 10% and 4% | Population Mitochondria Different-Phenotype (%) [4]: 87% and 90% and 57% | Population Mitotic Cells (%) [4]: 40% and 30% and 79% | Population Normal (%) [4]: 93% and 91% and 90% | Population Tubulin-Different-Phenotype (%) [4]: 91% and 100% and 99% | Population Apoptotic (%) [5]: 43% | Population Fragmented Nuclei (%) [5]: 21% | Population Healthy Nuclei (%) [5]: 33% | Population Hoechst High Intensity Objects (%) [5]: 19% | Population Membrane Permeable-Phenotype (%) [5]: 7% | Population Mitochondria Different-Phenotype (%) [5]: 64% | Population Mitotic Cells (%) [5]: 56% | Population Normal (%) [5]: 80% | Population Pyknosed Nuclei (%) [5]: 45% | Population Tubulin-Different-Phenotype (%) [5]: 78% | Total Cell Count [5]: 556 | Population Apoptotic (%) [6]: 34% | Population Fragmented Nuclei (%) [6]: 2% | Population Healthy Nuclei (%) [6]: 82% | Population Hoechst High Intensity Objects (%) [6]: 9% | Population Membrane Permeable-Phenotype (%) [6]: 2% | Population Mitochondria Different-Phenotype (%) [6]: 81% | Population Mitotic Cells (%) [6]: 65% | Population Normal (%) [6]: 90% | Population Pyknosed Nuclei (%) [6]: 14% | Population Tubulin-Different-Phenotype (%) [6]: 98% | Total Cell Count [6]: 887 | Population Apoptotic (%) [7]: 55% and 82% and 67% | Population Healthy Nuclei (%) [7]: 32% and 22% and 44% | Population Hoechst High Intensity Objects (%) [7]: 19% and 13% | Population Membrane Permeable-Phenotype (%) [7]: 10% and 2% | Population Mitochondria Different-Phenotype (%) [7]: 63% and 100% and 98% | Population Mitotic Cells (%) [7]: 44% and 17% and 32% | Population Normal (%) [7]: 80% and 86% | Population Pyknosed Nuclei (%) [7]: 42% and 69% and 48% | Population Tubulin-Different-Phenotype (%) [7]: 80% and 91% | Total Cell Count [7]: 565 and 241 and 453 | Population Fragmented Nuclei (%) [8]: 6% and 3% and 4% | Population Hoechst High Intensity Objects (%) [8]: 6% and 7% | Population Membrane Permeable-Phenotype (%) [8]: 6% and 4% | Population Mitochondria Different-Phenotype (%) [8]: 92% and 95% and 77% | Population Normal (%) [8]: 93% and 92% | Population Tubulin-Different-Phenotype (%) [8]: 94% and 95% and 98% | Population Apoptotic (%) [9]: 87% and 71% | Population Fragmented Nuclei (%) [9]: 14% | Population Healthy Nuclei (%) [9]: 17% and 42% | Population Hoechst High Intensity Objects (%) [9]: 13% and 11% | Population Membrane Permeable-Phenotype (%) [9]: 0% | Population Mitochondria Different-Phenotype (%) [9]: 100% and 99% | Population Mitotic Cells (%) [9]: 12% and 28% | Population Normal (%) [9]: 86% and 88% | Population Pyknosed Nuclei (%) [9]: 68% and 49% | Population Tubulin-Different-Phenotype (%) [9]: 92% | Total Cell Count [9]: 263 and 534 | Population Apoptotic (%) [10]: 86% and 89% | Population Fragmented Nuclei (%) [10]: 6% and 7% | Population Healthy Nuclei (%) [10]: 21% and 15% | Population Hoechst High Intensity Objects (%) [10]: 12% and 9% | Population Membrane Permeable-Phenotype (%) [10]: 2% | Population Mitochondria Different-Phenotype (%) [10]: 91% | Population Mitotic Cells (%) [10]: 13% and 10% | Population Normal (%) [10]: 87% and 90% | Population Pyknosed Nuclei (%) [10]: 71% and 76% | Population Tubulin-Different-Phenotype (%) [10]: 85% and 70% | Total Cell Count [10]: 182 and 236

O=C(O)c1ccc2cc(-c3ccc(O)c(C45CC6CC(CC(C6)C4)C5)c3)ccc2c1 [O-DEMETHYLATED ADAPALENE]
Population Apoptotic (%) [1]: 35% | Population Fragmented Nuclei (%) [1]: 6% | Population Healthy Nuclei (%) [1]: 60% | Population Hoechst High Intensity Objects (%) [1]: 5% | Population Membrane Permeable-Phenotype (%) [1]: 1% | Population Mitochondria Different-Phenotype (%) [1]: 70% | Population Mitotic Cells (%) [1]: 64% | Population Normal (%) [1]: 94% | Population Pyknosed Nuclei (%) [1]: 33% | Population Tubulin-Different-Phenotype (%) [1]: 30% | Total Cell Count [1]: 320 | Population Apoptotic (%) [2]: 12% | Population Fragmented Nuclei (%) [2]: 2% | Population Healthy Nuclei (%) [2]: 57% | Population Hoechst High Intensity Objects (%) [2]: 4% | Population Membrane Permeable-Phenotype (%) [2]: 8% | Population Mitochondria Different-Phenotype (%) [2]: 15% | Population Mitotic Cells (%) [2]: 87% | Population Normal (%) [2]: 95% | Population Pyknosed Nuclei (%) [2]: 40% | Population Tubulin-Different-Phenotype (%) [2]: 17% | Total Cell Count [2]: 214 | Population Apoptotic (%) [3]: 53% | Population Fragmented Nuclei (%) [3]: 21% | Population Healthy Nuclei (%) [3]: 33% | Population Hoechst High Intensity Objects (%) [3]: 15% | Population Mitochondria Different-Phenotype (%) [3]: 52% | Population Mitotic Cells (%) [3]: 46% | Population Normal (%) [3]: 84% | Population Pyknosed Nuclei (%) [3]: 45% | Population Tubulin-Different-Phenotype (%) [3]: 14% | Total Cell Count [3]: 204 | Population Apoptotic (%) [4]: 14% | Population Fragmented Nuclei (%) [4]: 8% | Population Healthy Nuclei (%) [4]: 43% | Population Hoechst High Intensity Objects (%) [4]: 5% | Population Membrane Permeable-Phenotype (%) [4]: 3% | Population Mitochondria Different-Phenotype (%) [4]: 6% | Population Mitotic Cells (%) [4]: 85% | Population Normal (%) [4]: 94% | Population Pyknosed Nuclei (%) [4]: 47% | Population Tubulin-Different-Phenotype (%) [4]: 11% | Total Cell Count [4]: 228 | Population Apoptotic (%) [5]: 37% | Population Fragmented Nuclei (%) [5]: 5% | Population Hoechst High Intensity Objects (%) [5]: 5% | Population Membrane Permeable-Phenotype (%) [5]: 6% | Population Mitochondria Different-Phenotype (%) [5]: 44% | Population Mitotic Cells (%) [5]: 62% | Population Normal (%) [5]: 94% | Population Pyknosed Nuclei (%) [5]: 19% | Population Tubulin-Different-Phenotype (%) [5]: 24% | Total Cell Count [5]: 354 | Population Apoptotic (%) [6]: 13% | Population Fragmented Nuclei (%) [6]: 6% | Population Healthy Nuclei (%) [6]: 75% | Population Hoechst High Intensity Objects (%) [6]: 1% | Population Membrane Permeable-Phenotype (%) [6]: 13% | Population Mitochondria Different-Phenotype (%) [6]: 14% | Population Mitotic Cells (%) [6]: 86% | Population Normal (%) [6]: 98% | Population Pyknosed Nuclei (%) [6]: 18% | Population Tubulin-Different-Phenotype (%) [6]: 26% | Total Cell Count [6]: 257 | Population Apoptotic (%) [7]: 52% | Population Fragmented Nuclei (%) [7]: 16% | Population Healthy Nuclei (%) [7]: 43% | Population Hoechst High Intensity Objects (%) [7]: 20% | Population Membrane Permeable-Phenotype (%) [7]: 1% | Population Mitochondria Different-Phenotype (%) [7]: 34% | Population Mitotic Cells (%) [7]: 47% | Population Normal (%) [7]: 79% | Population Pyknosed Nuclei (%) [7]: 40% | Population Tubulin-Different-Phenotype (%) [7]: 14% | Total Cell Count [7]: 218 | Population Apoptotic (%) [8]: 25% | Population Fragmented Nuclei (%) [8]: 11% | Population Healthy Nuclei (%) [8]: 50% | Population Hoechst High Intensity Objects (%) [8]: 11% | Population Membrane Permeable-Phenotype (%) [8]: 4% | Population Mitochondria Different-Phenotype (%) [8]: 17% | Population Mitotic Cells (%) [8]: 75% | Population Normal (%) [8]: 88% | Population Pyknosed Nuclei (%) [8]: 38% | Population Tubulin-Different-Phenotype (%) [8]: 16% | Total Cell Count [8]: 234 | Population Apoptotic (%) [11]: 26% | Population Fragmented Nuclei (%) [11]: 10% | Population Hoechst High Intensity Objects (%) [11]: 6% | Population Membrane Permeable-Phenotype (%) [11]: 2% | Population Mitochondria Different-Phenotype (%) [11]: 13% | Population Mitotic Cells (%) [11]: 73% | Population Normal (%) [11]: 93% | Population Tubulin-Different-Phenotype (%) [11]: 10% | Total Cell Count [11]: 565 | Population Apoptotic (%) [12]: 15% | Population Fragmented Nuclei (%) [12]: 9% | Population Healthy Nuclei (%) [12]: 80% | Population Hoechst High Intensity Objects (%) [12]: 2% | Population Membrane Permeable-Phenotype (%) [12]: 11% | Population Mitochondria Different-Phenotype (%) [12]: 1% | Population Mitotic Cells (%) [12]: 84% | Population Normal (%) [12]: 97% | Population Pyknosed Nuclei (%) [12]: 9% | Population Tubulin-Different-Phenotype (%) [12]: 19% | Total Cell Count [12]: 390 | Population Apoptotic (%) [9]: 51% | Population Fragmented Nuclei (%) [9]: 21% | Population Healthy Nuclei (%) [9]: 30% | Population Hoechst High Intensity Objects (%) [9]: 19% | Population Membrane Permeable-Phenotype (%) [9]: 1% | Population Mitochondria Different-Phenotype (%) [9]: 22% | Population Mitotic Cells (%) [9]: 48% | Population Normal (%) [9]: 80% | Population Pyknosed Nuclei (%) [9]: 48% | Population Tubulin-Different-Phenotype (%) [9]: 16% | Total Cell Count [9]: 217 | Population Apoptotic (%) [10]: 32% | Population Fragmented Nuclei (%) [10]: 12% | Population Healthy Nuclei (%) [10]: 33% | Population Hoechst High Intensity Objects (%) [10]: 9% | Population Mitochondria Different-Phenotype (%) [10]: 2% | Population Mitotic Cells (%) [10]: 67% | Population Normal (%) [10]: 90% | Population Pyknosed Nuclei (%) [10]: 53% | Population Tubulin-Different-Phenotype (%) [10]: 10% | Total Cell Count [10]: 243
